For experiment [1], the system named is J774.A1. In words: Inhibition of LPS-induced production of nitric oxide in murine J774.A1 cells. It counts as functional, cell-based, Mus musculus. Put shortly:
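Murine J774 cells grown in medium containing fetal bovine serum are stimulated with LPS. Nitric oxide production is read as nitrite. IC50 is the concentration giving 50% inhibition of NO.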

Experiment [2] deals with Lipopolysaccharide (LPS). In words: Binding affinity to lipid A moiety of LPS present in Gram negative bacteria by fluorescent probe method. The class given is functional. Put shortly:
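Homogeneous, automated fluorescence displacement assay run in aqueous buffer. A fluorescent probe is bound to LPS and test ligand displaces it. ED50 is the ligand concentration that displaces 50% of the bound probe and is taken as relative binding affinity.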

Experiment [3] is filed under the species Mus musculus. In words: Decrease in lethality in D-galactosamine-sensitized mice challenged with LPS at 200 ng/mouse.
The species named for experiment [4] is Mus musculus. As to the kind of experiment: Decrease in lethality in D-galactosamine-sensitized mice challenged with LPS at 200 ng/mouse. It counts as functional, organism-based. The method, boiled down: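 Mice primed with D-galactosamine receive graded doses of test compound and are challenged with a supralethal LPS dose of 200 ng/mouse. The endpoint is lethality.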

Among the data in ChEMBL document CHEMBL1139003, “Novel endotoxin-sequestering compounds with terephthalaldehyde-bis-guanylhydrazone scaffolds” (Bioorg Med Chem Lett, 2006) are IC50, ED50 and Activity values, retold here.

Usually IC50 stands for the midpoint of a concentration-inhibition curve. A low value points to higher potency. Turning to `C=CCOc1c(/C=N/NC(=N)N)ccc(/C=N/NC(=N)N)c1OCC=C`, 9.64 µM corresponded to half-maximal inhibition in experiment [1] (Mus musculus, J774.A1) (IC50). This compound had an ED50 in experiment [2] of 29.9 µM.

The compound `CCCCCCOc1c(/C=N/N=C(N)N)ccc(/C=N/NC(=N)N)c1OCCCCCC` came in with an IC50 in experiment [1] (Mus musculus, J774.A1) of 4.67 µM. This compound displayed an ED50 in experiment [2] of 13.2 µM.

Take `N=C(N)N/N=C/c1ccc(/C=N/NC(=N)N)c(O)c1O`: half-maximal inhibition in experiment [1] (Mus musculus, J774.A1) (IC50) required 26.4 µM. The ED50 in experiment [2] came to 43.7 µM.

`CCOc1c(/C=N/N=C(N)N)ccc(/C=N/N=C(N)N)c1OCC` had a half-maximal inhibitory concentration (IC50) in experiment [1] (Mus musculus, J774.A1) of 4.56 µM. Also, in experiment [2], the ED50 was 22.8 µM.

In experiment [1] (Mus musculus, J774.A1), `CCCCCCCCCCCCCCOc1c(/C=N/N=C(N)N)ccc(/C=N/N=C(N)N)c1OCCCCCCCCCCCCCC` yielded a concentration for half-maximal inhibition (IC50) of 14.9 µM. In experiment [2], this compound displayed an ED50 of over 500 µM.

Turning to `CCCCCOc1c(/C=N/N=C(N)N)ccc(/C=N/N=C(N)N)c1OCCCCC`, in experiment [1] (Mus musculus, J774.A1), the half-maximal inhibitory concentration (IC50) turned out to be 3.54 µM. In experiment [2], this compound yielded an ED50 of 7.82 µM.

In turn, POLYMYXIN B [listing 1 of 2 here] registered an IC50 in experiment [1] (j774.a1) of 0.98 µM.

`COc1c(/C=N/N=C(N)N)ccc(/C=N/NC(=N)N)c1OC`: the IC50 in experiment [1] (Mus musculus, J774.A1) came out at 28 µM. Also, the ED50 in experiment [2] stood at 42.3 µM.

`N=C(N)N/N=C/c1ccc(/C=N/NC(=N)N)cc1`: inhibition in experiment [1] (Mus musculus, J774.A1) was half-maximal at 24.4 µM (IC50). The ED50 in experiment [2] is 34.6 µM.

In turn, `CCCCOc1c(/C=N/N=C(N)N)ccc(/C=N/NC(=N)N)c1OCCCC` showed an IC50 in experiment [1] (Mus musculus, J774.A1) of 4.15 µM. The ED50 in experiment [2] came to 9.44 µM.

`CCCCCCCCOc1c(/C=N/N=C(N)N)ccc(/C=N/N=C(N)N)c1OCCCCCCCC`: the Activity entry in experiment [3] and in experiment [4] was “Dose-dependent effect” in each case. The IC50 in experiment [1] (Mus musculus, J774.A1) is 3.45 µM. The ED50 in experiment [2] turned out to be 39.5 µM.

In experiment [2], POLYMYXIN B [listing 2 of 2 here] yielded an ED50 of 1.67 µM.

On to `CCCOc1c(/C=N/N=C(N)N)ccc(/C=N/N=C(N)N)c1OCCC`, for which, in experiment [1] (Mus musculus, J774.A1), 8.38 µM corresponded to half-maximal inhibition (IC50). The same compound displayed an ED50 in experiment [2] of 12.7 µM.
